From ChEMBL document CHEMBL3217641, “Structure-function study of gemini derivatives with two different side chains at C-20, Gemini-0072 and Gemini-0097” (Medchemcomm, 2011)

Assays:
[1] = molecular target: T1, Vitamin D3 receptor A (Danio rerio) (UniProt Q9PTN2); assay: Agonist activity at zebrafish gal4-VDR LBD expressed in human MCF7 cells by luciferase reporter gene based transactivation assay relative to 1alpha,25(OH)2D3; format: cell-based; conditions: tested as the 2H-labelled form
T1 sequence (whole entry): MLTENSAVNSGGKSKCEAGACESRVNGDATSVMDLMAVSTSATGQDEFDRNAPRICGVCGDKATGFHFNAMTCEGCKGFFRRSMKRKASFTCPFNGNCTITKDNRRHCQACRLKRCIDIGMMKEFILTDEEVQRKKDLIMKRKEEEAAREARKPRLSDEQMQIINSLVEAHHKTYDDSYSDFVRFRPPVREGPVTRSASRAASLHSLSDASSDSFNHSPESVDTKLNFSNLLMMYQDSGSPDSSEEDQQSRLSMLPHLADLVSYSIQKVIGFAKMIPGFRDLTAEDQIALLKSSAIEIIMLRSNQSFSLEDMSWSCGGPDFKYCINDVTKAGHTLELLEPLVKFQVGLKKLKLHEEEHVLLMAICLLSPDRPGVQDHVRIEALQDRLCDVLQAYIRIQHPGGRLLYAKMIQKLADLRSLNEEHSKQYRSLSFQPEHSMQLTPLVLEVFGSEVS
Method in brief: (§1)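 Transient transfection of MCF-7 cells (10^5/well, grown overnight in phenol red-free DMEM with 10% charcoal-treated FBS, gentamicin, insulin) with Gal4DBD-zVDR(156–453), ptk-LUC reporter, β-galactosidase control and carrier plasmid via jetPEI. After 10 h, ligands at 0.1, 1, 10, 100 nM versus DMSO solvent for 24 h. Luciferase normalized to β-galactosidase; triplicates, mean and S.D.; EC50 derived.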

[2] = molecular target: T1, Vitamin D3 receptor A (Danio rerio); assay: Agonist activity at zebrafish gal4-VDR LBD expressed in human MCF7 cells by luciferase reporter gene based transactivation assay relative to parental gemini; format: cell-based; conditions: tested as the 2H-labelled form; method in brief: as §1
[3] = molecular target: T2, Vitamin D3 receptor A (Danio rerio, UniProt Q9PTN2); assay: Agonist activity at zebrafish gal4-VDR LBD expressed in human MCF7 cells by luciferase reporter gene based transactivation assay; format: cell-based
T2 sequence (Q9PTN2 whole entry): T1 sequence (whole entry)
Method in brief: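 MCF-7 cells (10^5/well) were grown overnight in phenol red-free DMEM with 10% charcoal-treated FBS and 0.6 μg/ml insulin. They were transfected with jetPEI using Gal4DBD-zVDR(156–453) (25 ng), ptk-LUC reporter (250 ng) and β-galactosidase control (50 ng). After 10 h, ligand at 0.1–100 nM or DMSO solvent was added. After 24 h, luciferase was read, normalized to β-gal, in triplicate.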

[4] = Antiproliferative activity against ER positive human MCF10AT1 cells after 3 days by [3H]thymidine uptake assay; format: functional
[5] = Antiproliferative activity against ER positive human MCF10CA1a cells after 3 days by [3H]thymidine uptake assay; format: functional
[6] = Antiproliferative activity against ER positive human MCF10AT1 cells after 3 days by [3H]thymidine uptake assay relative to 1alpha,25(OH)2D3; format: functional
[7] = Antiproliferative activity against ER positive human MCF10CA1a cells after 3 days by [3H]thymidine uptake assay relative to 1alpha,25(OH)2D3; format: functional
[8] = Antiproliferative activity against ER negative human MCF10DCIS.com cells after 3 days by [3H]thymidine uptake assay
[9] = Antiproliferative activity against ER negative human MCF10DCIS.com cells after 3 days by [3H]thymidine uptake assay relative to 1alpha,25(OH)2D3

`CC(C)(O)CCC[C@@H](CC#CC(O)(C(F)(F)F)C(F)(F)F)[C@H]1CC[C@H]2/C(=C/C=C3C[C@H](O)C[C@@H](O)C3)CCC[C@]12C` showed a fold change (FC) [1] of 36 and a fold change (FC) [2] of 8.

With `[2H]C([2H])([2H])C(O)(CCC[C@H](CC#CC(O)(C(F)(F)F)C(F)(F)F)[C@H]1CC[C@H]2/C(=C/C=C3C[C@H](O)C[C@@H](O)C3)CCC[C@]12C)C([2H])([2H])[2H]` the EC50 [3] was 0.25 nM, the IC50 [4] was 0.51 nM and the IC50 [5] was 0.15 nM. The “fold change (FC)” value [6] was 10, the “fold change (FC)” value [7] was 10 and the IC50 [8] was 0.36 nM. The “fold change (FC)” value [9] was 10.

`[2H]C([2H])([2H])C(O)(CCC[C@@H](CC#CC(O)(C(F)(F)F)C(F)(F)F)[C@H]1CC[C@H]2/C(=C/C=C3C[C@H](O)C[C@@H](O)C3)CCC[C@]12C)C([2H])([2H])[2H]` showed an EC50 [3] of 0.15 nM, an IC50 [4] of 0.23 nM and an IC50 [5] of 0.09 nM. The “fold change (FC)” value [6] was 10, the “fold change (FC)” value [7] was 10 and the IC50 [8] was 0.23 nM. The “fold change (FC)” value [9] was 10.

`C=C1/C(=C\C=C2/CCC[C@]3(C)[C@@H](C(CCCC(C)(C)O)CCCC(C)(C)O)CC[C@@H]23)C[C@H](O)C[C@H]1O` showed an EC50 [3] of 1.2 nM.

`CC(C)(O)CCC[C@H](CC#CC(O)(C(F)(F)F)C(F)(F)F)[C@H]1CC[C@H]2/C(=C/C=C3C[C@H](O)C[C@@H](O)C3)CCC[C@]12C` gave a fold change (FC) [1] of 22 and a fold change (FC) [2] of 5.
